# Experimental data taken from paper PMC6935887 (Journal of Medicinal Chemistry, 2019).
# Experiments:
# [1] = target: T1, hCCR5 (Homo sapiens, UniProt P51681); assay: Tango β-arrestin recruitment assay in U2OS-CCR5 cells; assay type: cell-based; conditions: for Hill slope (nH): inhibition of CCL3-induced β-arrestin recruitment in U2OS-CCR5; for inhibition at 1 µM: read-out: inhibition at 1 μM (%), β-arrestin recruitment in U2OS-CCR5 by 1 μM compound, in the presence of an EC80 concentration of CCL3, negative = CCL3 stimulation
# Procedure, shortened: (§1)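 Tango bla U2OS cells (human CCR2b or CCR5) were trypsinized and seeded at 10 000 cells/well in FreeStyle medium. Agonist mode: CCL2 or CCL3 for 16 h, 37 °C, 5% CO2. Antagonist mode: 30 min room-temperature preincubation with increasing compound (≤0.5% DMSO final), then 16 h with EC80 CCL2 (5 nM, CCR2) or CCL3 (14 nM, CCR5). LiveBLAzer-FRET B/G substrate 2 h; excitation 400 nm, 460/535 nm emission ratio.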
# [2] = target: T2, hCCR2 (Homo sapiens, UniProt P41597); assay: [3H]-CCR2-RA-[R] displacement binding assay on U2OS-CCR2b membranes; conditions: for pKi ± SEM: displacement of ∼6 nM [3H]-CCR2-RA-[R] from U2OS cells stably expressing CCR2, 25 °C
# T2 sequence (P41597 1-360 isoform P41597-2): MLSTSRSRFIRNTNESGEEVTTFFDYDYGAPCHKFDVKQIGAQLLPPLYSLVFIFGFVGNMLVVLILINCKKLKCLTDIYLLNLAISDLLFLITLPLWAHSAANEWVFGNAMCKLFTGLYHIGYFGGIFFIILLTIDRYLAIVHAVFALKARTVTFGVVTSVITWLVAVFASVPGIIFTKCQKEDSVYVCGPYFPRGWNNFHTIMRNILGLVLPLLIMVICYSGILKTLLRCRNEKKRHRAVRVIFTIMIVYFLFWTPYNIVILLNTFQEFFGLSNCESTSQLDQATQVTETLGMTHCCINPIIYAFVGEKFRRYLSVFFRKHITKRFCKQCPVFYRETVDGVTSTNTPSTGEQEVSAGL
# Procedure, shortened: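 U2OS-CCR2b membranes (15–20 μg protein) were incubated with ~6 nM [3H]-CCR2-RA-[R] and at least 6 competitor concentrations. Buffer: 50 mM Tris-HCl, 5 mM MgCl2, 0.1% CHAPS, pH 7.4. Incubation 2 h at 25 °C. Rapid GF/B filtration, ten washes with ice-cold buffer (0.05% CHAPS), scintillation counting. Mean ± SEM of ≥3 experiments in duplicate.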
# [3] = tested on: CCR2; conditions: read-out: IC50 in CCR2 calcium flux assay; previously reported activity; cited from earlier work
# [4] = target: T2, hCCR2; assay: Tango β-arrestin recruitment assay in U2OS-CCR2 cells; assay type: cell-based; conditions: inhibition of CCL2-induced β-arrestin recruitment in U2OS-CCR2
# Procedure, shortened: as §1
# [5] = target: T2, hCCR2; assay: CCL2-stimulated [35S]GTPγS binding assay on U2OS-CCR2 membranes; assay type: biochemical; conditions: for decrease of basal [35S]GTPγS binding levels: 1 μM compound, in absence of CCL2, 0% = basal activity, 100% = 100 nM CCL2
# Procedure, shortened: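 U2OS-CCR2b cells are grown in McCoy's 5A with 10% FCS, G418, hygromycin and zeocin, switching to dialyzed FCS before harvest. Membranes are prepared by scraping in PBS, homogenizing in ice-cold 50 mM Tris-HCl, 5 mM MgCl2, pH 7.4, ultracentrifuging (31 000 rpm, 20 min, 4 °C) twice, storing at −80 °C and measuring protein by BCA. Values come from nonlinear regression, ≥3 experiments in duplicate.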
# [6] = target: T1, hCCR5; assay: CCL3-stimulated [35S]GTPγS binding assay on U2OS-CCR5 membranes; assay type: biochemical; conditions: CCL3 alone, U2OS-CCR5, 25 °C
# Procedure, shortened: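 Membranes from Tango U2OS cells stably expressing human CCR5 (10 μg, with 0.25 mg/mL saponin) were preincubated 30 min at 25 °C with 5 μM GDP and increasing CCL3. Then 0.3 nM [35S]GTPγS was added for 90 min at 25 °C. Stopped with ice-cold Tris/MgCl2, then GF/B filtration. Nonlinear regression.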
# [7] = CCL2 alone, [35S]GTPγS binding, U2OS-CCR2, 25 °C
# T1 sequence (P51681 whole entry): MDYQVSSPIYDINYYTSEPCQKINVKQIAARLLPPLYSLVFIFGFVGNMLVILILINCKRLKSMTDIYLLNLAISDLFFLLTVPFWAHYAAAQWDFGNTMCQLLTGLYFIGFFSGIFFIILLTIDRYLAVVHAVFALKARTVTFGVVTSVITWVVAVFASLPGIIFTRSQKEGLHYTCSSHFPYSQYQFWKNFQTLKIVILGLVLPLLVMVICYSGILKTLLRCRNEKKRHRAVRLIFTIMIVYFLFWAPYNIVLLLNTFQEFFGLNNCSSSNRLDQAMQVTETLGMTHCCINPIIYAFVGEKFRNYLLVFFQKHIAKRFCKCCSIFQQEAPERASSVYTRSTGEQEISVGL
molecule,measurement,setting,value
"CC(=O)C1=C(O)C(=O)N(c2ccc(Cl)cc2F)[C@@H]1C1CCCCC1 [CCR2-RA-[R], reference compound]",Hill slope (nH),[1],−2.4
"O=c1c(Cc2cccc(Cl)c2)c(C2CC2)[nH]c2ncnn12 [Compound 6, 6-(3-Chlorobenzyl)-5-cyclopropyl[1,2,4]triazolo[1,5-a]pyrimidin-7(4H)-one]",pKi ± SEM,[2],8.76 ± 0.01
same,IC50,[3],~20 nM
"Cc1nc2[nH]c(C3CC3)c(Cc3cccc(Cl)c3)c(=O)n2n1 [Compound 7, 6-(3-Chlorobenzyl)-5-cyclopropyl-2-methyl[1,2,4]triazolo[1,5-a]pyrimidin-7(4H)-one]",pKi ± SEM,[2],8.46 ± 0.05
"Nc1nc2[nH]c(C3CC3)c(Cc3ccccc3)c(=O)n2n1 [Compound 9, 2-Amino-6-benzyl-5-cyclopropyl[1,2,4]triazolo[1,5-a]pyrimidin-7(4H)-one]",fold decrease in affinity for CCR2 compared to 8,[2],5 fold
"COc1ccccc1Cc1c(C2CC2)[nH]c2nc(N)nn2c1=O [Compound 12, 2-Amino-5-cyclopropyl-6-(2-methoxybenzyl)[1,2,4]triazolo[1,5-a]pyrimidin-7(4H)-one]",inhibition at 1 µM,[1],-20%
"Cc1cccc(Cc2c(C3CC3)[nH]c3nc(N)nn3c2=O)c1 [Compound 13, 2-Amino-5-cyclopropyl-6-(3-methylbenzyl)[1,2,4]triazolo[1,5-a]pyrimidin-7(4H)-one]",pKi ± SEM,[2],8.61 ± 0.03
same,inhibition at 1 µM,[1],> 60%
"Nc1nc2[nH]c(C3CC3)c(Cc3cccc(F)c3)c(=O)n2n1 [Compound 14, 2-Amino-5-cyclopropyl-6-(3-fluorobenzyl)[1,2,4]triazolo[1,5-a]pyrimidin-7(4H)-one]",inhibition at 1 µM,[1],< 45%
"COc1cccc(Cc2c(C3CC3)[nH]c3nc(N)nn3c2=O)c1 [Compound 17, 2-Amino-5-cyclopropyl-6-(3-methoxybenzyl)[1,2,4]triazolo[1,5-a]pyrimidin-7(4H)-one]",pKi ± SEM,[2],7.89 ± 0.07
same,inhibition at 1 µM,[1],-27%
"Cc1ccc(Cc2c(C3CC3)[nH]c3nc(N)nn3c2=O)cc1 [Compound 19, 2-Amino-5-cyclopropyl-6-(4-methylbenzyl)[1,2,4]triazolo[1,5-a]pyrimidin-7(4H)-one]",Ki,[2],3 nM
same,pKi ± SEM,[2],8.46 ± 0.03
same,inhibition at 1 µM,[1],-57%
"Nc1nc2[nH]c(C3CC3)c(Cc3ccc(F)cc3)c(=O)n2n1 [Compound 20, 2-Amino-5-cyclopropyl-6-(4-fluorobenzyl)[1,2,4]triazolo[1,5-a]pyrimidin-7(4H)-one]",pKi ± SEM,[2],8.39 ± 0.03
"Nc1nc2[nH]c(C3CC3)c(Cc3ccc(Cl)cc3)c(=O)n2n1 [Compound 21, 2-Amino-6-(4-chlorobenzyl)-5-cyclopropyl[1,2,4]triazolo[1,5-a]pyrimidin-7(4H)-one]",pKi ± SEM,[2],8.74 ± 0.05
"COc1ccc(Cc2c(C3CC3)[nH]c3nc(N)nn3c2=O)cc1 [Compound 23, 2-Amino-5-cyclopropyl-6-(4-methoxybenzyl)[1,2,4]triazolo[1,5-a]pyrimidin-7(4H)-one]",inhibition at 1 µM,[1],-28%
"Cc1[nH]c2nc(N)nn2c(=O)c1Cc1cccc(Cl)c1 [Compound 24, 2-Amino-6-(3-chlorobenzyl)-5-methyl[1,2,4]triazolo[1,5-a]pyrimidin-7(4H)-one]",inhibition at 1 µM,[1],-35%
"CCCc1[nH]c2nc(N)nn2c(=O)c1Cc1cccc(Cl)c1 [Compound 26, 2-Amino-6-(3-chlorobenzyl)-5-propyl[1,2,4]triazolo[1,5-a]pyrimidin-7(4H)-one]",Ki,[2],~4 nM
same,inhibition at 1 µM,[1],> 60%
"CC(C)c1[nH]c2nc(N)nn2c(=O)c1Cc1cccc(Cl)c1 [Compound 27, 2-Amino-6-(3-chlorobenzyl)-5-isopropyl[1,2,4]triazolo[1,5-a]pyrimidin-7(4H)-one]",fold increase in CCR5 potency compared to 8,[1],2 fold
"CCCCc1[nH]c2nc(N)nn2c(=O)c1Cc1cccc(Cl)c1 [Compound 28, 2-Amino-5-butyl-6-(3-chlorobenzyl)[1,2,4]triazolo[1,5-a]pyrimidin-7(4H)-one]",Ki,[2],2 nM
same,inhibition at 1 µM,[1],> 60%
"CCCCCc1[nH]c2nc(N)nn2c(=O)c1Cc1cccc(Cl)c1 [Compound 30, 2-Amino-6-(3-chlorobenzyl)-5-pentyl[1,2,4]triazolo[1,5-a]pyrimidin-7(4H)-one]",pKi ± SEM,[2],8.14 ± 0.03
"Nc1nc2[nH]c(C3CCCC3)c(Cc3cccc(Cl)c3)c(=O)n2n1 [Compound 31, 2-Amino-6-(3-chlorobenzyl)-5-cyclopentyl[1,2,4]triazolo[1,5-a]pyrimidin-7(4H)-one]",fold increased affinity for CCR2 compared to 30,[2],4.5 fold
"CCCCCCc1[nH]c2nc(N)nn2c(=O)c1Cc1cccc(Cl)c1 [Compound 32, 2-Amino-6-(3-chlorobenzyl)-5-hexyl[1,2,4]triazolo[1,5-a]pyrimidin-7(4H)-one]",inhibition at 1 µM,[1],-63%
"Nc1nc2[nH]c(-c3ccccc3)c(Cc3cccc(Cl)c3)c(=O)n2n1 [Compound 34, 2-Amino-6-(3-chlorobenzyl)-5-phenyl[1,2,4]triazolo[1,5-a]pyrimidin-7(4H)-one]",fold decrease in affinity for CCR2 compared to 8,[2],20 fold
same,inhibition at 1 µM,[1],-41%
"Cc1ccc(-c2[nH]c3nc(N)nn3c(=O)c2Cc2cccc(Cl)c2)cc1 [Compound 35, 2-Amino-6-(3-chlorobenzyl)-5-(p-tolyl)[1,2,4]triazolo[1,5-a]pyrimidin-7(4H)-one]",fold decrease in affinity for CCR2 compared to 8,[2],122 fold
same,inhibition at 1 µM,[1],-13%
"Nc1nc2[nH]c(CCc3ccccc3)c(Cc3cccc(Cl)c3)c(=O)n2n1 [Compound 36, 2-Amino-6-(3-chlorobenzyl)-5-phenethyl[1,2,4]triazolo[1,5-a]pyrimidin-7(4H)-one]",fold decrease in affinity for CCR2 compared to 8,[2],40 fold
same,inhibition at 1 µM,[1],-42%
"CC(C)c1[nH]c2nc(N)nn2c(=O)c1Cc1ccc(Cl)c(Cl)c1 [Compound 38, 2-Amino-6-(3,4-dichlorobenzyl)-5-isopropyl[1,2,4]triazolo[1,5-a]pyrimidin-7(4H)-one]",fold increase in CCR5 potency compared to 37,[1],~2 fold
"CC(C)c1[nH]c2nc(N)nn2c(=O)c1Cc1cccc(Cl)c1Cl [Compound 39, 2-Amino-6-(2,3-dichlorobenzyl)-5-isopropyl[1,2,4]triazolo[1,5-a]pyrimidin-7(4H)-one]",Hill slope (nH),[1],−3.7
same,Hill slope (nH),[4],−2.5
same,decrease of basal [35S]GTPγS binding levels,[5],7–8%
"CC(C)c1[nH]c2nc(N)nn2c(=O)c1Cc1cc(Br)cc(Br)c1 [Compound 42, 2-Amino-6-(3,5-dibromobenzyl)-5-isopropyl[1,2,4]triazolo[1,5-a]pyrimidin 7(4H)-one]",inhibition at 1 µM,[1],≤ 70%
"CC(C)c1[nH]c2nc(N)nn2c(=O)c1Cc1ccc(Cl)c(Br)c1 [Compound 43, 2-Amino-6-(3-bromo-4-chloro-benzyl)-5-isopropyl[1,2,4]triazolo[1,5-a]pyrimidin-7(4H)-one]",Hill slope (nH),[1],−4.4
same,Hill slope (nH),[4],−3.4
same,decrease of basal [35S]GTPγS binding levels,[5],7–8%
"Cc1ccc(-c2ccc3c(c2)C=C(C(=O)Nc2ccc(C[N+](C)(C)C4CCOCC4)cc2)CCC3)cc1.[Cl-] [TAK-779, reference compound]",Hill slope (nH),[1],−1.1
"CCL2: human recombinant chemokine, endogenous agonist of CCR2",EC50,[5]; [7],8 nM
same,Emax ± SEM (%),[5]; [7],107 ± 2%
same,pEC50 ± SEM,[5]; [7],8.10 ± 0.06
"CCL3: human recombinant chemokine, endogenous agonist of CCR5",pEC50 of β-arrestin recruitment,"[1]; agonist, U2OS-CCR5",8.3 ± 0.08
same,pEC80 of β-arrestin recruitment,"[1]; agonist, U2OS-CCR5",7.9 ± 0.08
same,EC50,"[1]; read-out: EC50 of β-arrestin recruitment, agonist, U2OS-CCR5",6 nM
same,EC50,[6],4 nM
same,Emax ± SEM (%),[6],108 ± 2%
same,pEC50 ± SEM,[6],8.42 ± 0.06
